Assay type in all cases: functional
The subject of assay [1] is Escherichia coli. In words: Antibacterial activity against Escherichia coli ATCC 25922 after 24 hrs by CLSI method. The note with it: ATCC 25922, 24 h. In outline:
(§1)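 Broth microdilution in 96-well plates, using a medium of 1.75% w/v acid digest of casein and 0.15% w/v starch. Compounds came from a 10 mg/mL DMSO stock. Serial 2-fold dilutions started at 64 μg/mL, with DMSO diluted along with the compounds (0.64% final at the top concentration). Plates were incubated 24 h at 37 °C and read by visual inspection. Moxifloxacin and rifampicin were the positive controls.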

Assay [2] relates to Staphylococcus aureus. In words: Antibacterial activity against Staphylococcus aureus ATCC 29213 after 24 hrs by CLSI method. The conditions noted are these: ATCC 29213, 24 h. Summed up:
as §1

In assay [3] the test system is Acinetobacter baumannii. In words: Antibacterial activity against Acinetobacter baumannii BAA1605 after 24 hrs by CLSI method. The conditions noted are these: BAA1605, 24 h. Summed up: as §1
For assay [4], the system named is Staphylococcus aureus. In words: Antibacterial activity against Staphylococcus aureus ATCC 700699 after 24 hrs by CLSI method. The conditions noted are these: ATCC 700699, 24 h. Summed up:
as §1

Assay [5] relates to Klebsiella pneumoniae. In words: Antibacterial activity against Klebsiella pneumoniae ATCC 13883 after 24 hrs by CLSI method. The conditions noted are these: ATCC 13883, 24 h. In outline: as §1
Assay [6] has as its system Pseudomonas aeruginosa. In words: Antibacterial activity against Pseudomonas aeruginosa ATCC 27853 after 24 hrs by CLSI method. The note with it: ATCC 27853, 24 h. In outline: as §1
Assay [7] relates to Acinetobacter baumannii. In words: Antibacterial activity against Acinetobacter baumannii BAA747 after 24 hrs by CLSI method. The note with it: BAA747, 24 h. Summed up:
as §1

Assay [8] has as its system L5178Y. In words: Cytotoxicity against mouse L5178Y cells by MTT assay. In outline: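 MTT viability assay on L5178Y mouse lymphoma cells, compared with untreated controls. Negative controls were media containing 0.1% ethylene glycol monomethyl ether/DMSO. Three independent experiments, each in triplicate.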
(Tetrazolium dyes change colour on reduction, which living cells bring about.)

On to `Cc1c2c(c3cc(C)n([C@@H](CC(C)C)C(=O)O)c(=O)c3c1O)C[C@@H](C(C)(C)O)CO2`, for which the MIC in assay [1], in assay [2], in assay [3], in assay [4], in assay [5] and in assay [6] was more than 100 µM throughout. The MIC in assay [7] was more than 100 µM; in assay [8], more than 20 µM.

As to `CCC(C)[C@@H](C(=O)O)n1c(C)cc2c3c(c(C)c(O)c2c1=O)OC[C@H](C(C)(C)O)C3` (stereo partly specified), the MIC in assay [1], in assay [2], in assay [3], in assay [4], in assay [5] and in assay [6] was more than 100 µM throughout. Further, the values for the MIC in assay [7] and in assay [8] were more than 100 µM and more than 20 µM, respectively.

The values are drawn from ChEMBL document CHEMBL4265995, “Chaetolines A and B, Pyrano[3,2- f]isoquinoline Alkaloids from Cultivation of Chaetomium sp. in the Presence of Autoclaved Pseudomonas aeruginosa” (2018).
